Laboratory results: ChEMBL document CHEMBL3046255, “Moluccensins R-Y, limonoids from the seeds of a mangrove, Xylocarpus moluccensis” (2012)

Legend:
Type in all cases: functional
Brontispa longissima [1] = assay: Antifeedant activity against third-instar larvae of Brontispa longissima at 1 mg/mL after 48 hr by conventional leaf disk method
Procedure, shortened: (§1)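 Third-instar larvae exposed to test material at 1 mg/mL. Antifeedant rate is given as percent, mean ± SD, and is read after 24 h […] and 48 h […].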

Brontispa longissima [2] = assay: Antifeedant activity against third-instar larvae of Brontispa longissima at 1 mg/mL after 24 hr by conventional leaf disk method; procedure, shortened: as §1
Brontispa longissima [3] = assay: Insecticidal activity against third-instar larvae of Brontispa longissima assessed as mortality at 1 mg/mL after 9 days
Brontispa longissima [4] = assay: Antifeedant activity against third-instar larvae of Brontispa longissima after 24 hr by conventional leaf disk method
Procedure, shortened: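 Value is an AFC50: the concentration giving 50% antifeedant activity against third-instar larvae after 24 h exposure.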

Row | SMILES | Activity (Brontispa longissima [1]) [%] | Activity (Brontispa longissima [2]) [%] | Activity (Brontispa longissima [3]) [%] | AFC50 (Brontispa longissima [4]) [µg/mL]
1 | COC(=O)C[C@H]1C(C)(C)[C@H](OC(C)=O)[C@]2(O)CC3=C4CC(=O)O[C@@H](c5ccoc5)[C@]4(C)CC[C@@H]3[C@@]1(C)C2=O [2-HYDROXYFISSINOLIDE] | 91.5 | 93.7 | 34.4 | 94
2 | CCC(C)C(=O)O[C@H]1C(C)(C)[C@H]([C@@H](O)C(=O)OC)[C@]2(C)C(=O)[C@@]1(O)CC1=C3CC(=O)O[C@@H](c4ccoc4)[C@]3(C)CC[C@@H]12 (stereo partly drawn) [MOLUCCENSIN S] | 44.1 | 42.3 | 48.2 | 
3 | COC(=O)[C@H](O)[C@H]1C(C)(C)C(=O)[C@@H]2CC3=C4CC(=O)O[C@@H](c5ccoc5)[C@]4(C)CC[C@@H]3[C@@]1(C)C2=O [6-HYDROXYMEXICANOLIDE] | 69.3 | 76.6 | 20.7 | 
4 | COC(=O)[C@H](O)[C@H]1C(C)(C)[C@H](OC(=O)C(C)C)[C@]2(O)CC3=C4CC(=O)O[C@@H](c5ccoc5)[C@]4(C)CC[C@@H]3[C@@]1(C)C2=O [MOLUCCENSIN R] | 62.1 | 69.6 | 17 | 
